Sampled rows, rich in hits. Any-hit rate of the full collection: about 3.5%.
MrgX1 antag = antagonists of human MrgX1 receptor, primary screen, HEK293 cells, Fluo-4 calcium flux | 310,000 compounds, 1.3% hits | BAM8-22 antagonism; stronger effect = lower value | B-score at 10 µM | Mas-related G-protein coupled receptor member X1 (Homo sapiens), Q96LB2 | AID 588676, 2011;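 active = calcium-response B-score plate-corrected more than 3 library SD below zero, starting fluorescence within 5 deviations, no agonist response on first addition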;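 note: peak minus trough fluorescence over baseline after final BAM8-22 challenge near maximal dose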
Target sequence (Q96LB2 whole entry, looked up): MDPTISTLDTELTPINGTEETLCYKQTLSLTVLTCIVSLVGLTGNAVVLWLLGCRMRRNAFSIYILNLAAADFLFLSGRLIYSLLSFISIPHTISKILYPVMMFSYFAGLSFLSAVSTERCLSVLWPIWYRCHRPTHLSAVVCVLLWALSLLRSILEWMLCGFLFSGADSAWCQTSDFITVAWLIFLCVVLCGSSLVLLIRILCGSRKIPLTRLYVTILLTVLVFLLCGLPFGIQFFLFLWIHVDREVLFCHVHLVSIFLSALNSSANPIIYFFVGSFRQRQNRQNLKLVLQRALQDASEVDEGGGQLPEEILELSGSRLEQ
RGS4 inh = RGS4 inhibitors, primary screen, cell-based, HEK293 M3R inducible RGS4, calcium flux. Fluo-4 calcium flux; stronger effect = higher value; triggered by carbachol at its EC20. 310,000 compounds, 0.45% hits. B-score at 10 µM;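 active = B-score, a plate-corrected calcium signal, over three deviations above library mean, with baseline fluorescence within five deviations of library mean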;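 note: RGS4 expression induced by doxycycline in cells with stable M3 receptor; B-score is computed from the integrated fluorescence ratio over baseline after carbachol; higher B-score means a larger calcium signal and so more RGS4 inhibition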
Target sequence (P49798 whole entry, looked up): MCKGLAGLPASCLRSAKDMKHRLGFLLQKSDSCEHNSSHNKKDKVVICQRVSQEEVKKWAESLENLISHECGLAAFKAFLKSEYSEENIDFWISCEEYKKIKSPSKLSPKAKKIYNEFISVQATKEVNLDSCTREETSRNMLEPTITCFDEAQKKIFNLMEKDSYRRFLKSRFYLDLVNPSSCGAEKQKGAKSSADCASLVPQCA
MrgX1 PAM = positive allosteric modulators of MrgX1, primary screen, HEK293 cells, Fluo-4 calcium flux; Mas-related G-protein coupled receptor member X1 (Homo sapiens), Q96LB2; FDSS; stronger effect = higher value; B-score at 10 µM; 310,000 compounds, 0.63% hits; AID 588675, 2011;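 active = plate-corrected calcium response at least 3 library SD above typical, normal starting fluorescence, not activating the receptor alone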;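 note: compound read alongside a low EC10 to EC30 dose of BAM8-22 agonist; peak minus trough fluorescence over baseline measured at the second addition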
MrgX1 agonist = agonists of human MrgX1 receptor, primary screen, HEK293 cells, Fluo-4 calcium flux | Mas-related G-protein coupled receptor member X1 (Homo sapiens), Q96LB2 | Fluo-4 calcium fluorescence, agonist mode; stronger effect = higher value | B-score at 10 µM | 310,000 compounds, 0.44% hits;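 active = calcium response B-score plate-corrected fluorescence ratio at least 3 library SD, with starting fluorescence B-score inside 5 SD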
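Material: MrgX1-expressing HEK293 cells / Dosing: compound as first of three additions / Incubation: overnight seeding, then 1 h dark dye loading / Signal: Fluo-4 NW calcium fluorescence / Evaluation: B-scored fluorescence response ratio / Benchmarks: positive and negative control wells on each plate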
RGS4 act = RGS4 potentiators or activators, primary screen, cell-based, HEK293 M3R inducible RGS4, calcium flux; carbachol calcium flux Fluo4; stronger effect = lower value; B-score at 10 µM; 310,000 compounds, 0.92% hits; AID 463111, 2010;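 active = B-score of the integrated calcium signal more than 4 SD below the library mean, with starting fluorescence not abnormally high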;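 note: negative B-score means reduced calcium response which marks RGS4 activation or potentiation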
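System: HEK293 FlpIn-TREx cells, stable M3R, doxycycline-inducible RGS4. Timing: overnight RGS4 induction, 30 min dye load 37 °C, 20 min compound RT. Also added: carbachol, ECmax concentration. Measured by: Fluo4 fluorescence kinetic imaging of calcium. Evaluation: integrated calcium ratio converted to B score.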
Large screens that a line does not name were inactive.

C[C@]12CCC(=O)C[C@H]1CC[C@@H]1[C@@H]2CC[C@]2(C)[C@@H](O)CC[C@@H]12	none (no result: RGS4 inh, RGS4 act)
O=C1NC(=O)C(=Cc2ccc(OCCOc3ccc([N+](=O)[O-])cc3)cc2)C(=O)N1	MrgX1 antag -4.8
Fc1ccc(C(OCCN2CCCC2)c2ccc(Br)cc2)cc1 (stereo not given)	RGS4 act -9.8
Clc1ccc2c(c1)C(OC1CN3CCC1CC3)c1ccccc1CS2 (stereo not given)	RGS4 act -8.6
CCCCCSc1cc(OC)c(CCN(C)C)cc1OC	RGS4 act -7.7
Nc1ccc2ccc3cccc[n+]3c2c1	RGS4 act -7.6
COc1cccc(CC(=O)N(C)C2CCCN(Cc3ccccc3F)C2)c1 (stereo not given)	none
COc1cccc(C(=O)C2CN(C)CC2c2ccc(Cl)cc2)c1 (stereo not given)	none
CCc1ccc(NP(=O)(Oc2ccccc2F)Oc2ccccc2F)cc1	none
O=C1CN(O)C(c2ccccc2Cl)=c2cc(Br)ccc2=N1	none
COc1ccc(C(=O)NC(=S)N2C[C@H]3C[C@H](C2)c2cccc(=O)n2C3)cc1	none
C[N+](C)(C)Cc1ccccc1	RGS4 act -8.6
Clc1ccc(N2CC2c2ccncc2)cc1 (stereo not given)	none
CN(C)CCSC1c2ccccc2CSc2ccccc21 (stereo not given)	RGS4 act -9.1
Cc1c(C(=O)N2CCC3(CC2)OCCO3)oc2ccc(S(=O)(=O)N3CCCCC3)cc12	MrgX1 antag -5.3
COc1cccc(OP(=O)(Nc2ccccc2)Oc2cccc(OC)c2)c1	RGS4 act -9.9
C[N+]12CCC(CC1)C(C(O)(c1cccc(Cl)c1)c1cccc(Cl)c1)C2 (stereo not given)	RGS4 act -9.2
Cc1c(C(=O)N2CCC3(CC2)OCCO3)oc2ccccc12	none
CN1C(=O)C(=Cc2ccc(N3CCOCC3)o2)C(=O)N(C)C1=S	none
N#CCP(=S)(c1ccccc1)c1ccccc1	none
O=c1[nH]c(=O)n(-c2ccccc2F)c(O)c1/C=C1\C=Nc2ccccc21	RGS4 inh 11, MrgX1 agonist 47
COC(=O)C(O)(c1ccc(NC(=S)NC(=O)c2ccc(Cl)cc2Cl)c(C)c1)C(F)(F)F (stereo not given)	none
CN1CCN(C(=O)O[C@H]2c3nccnc3C(=O)N2c2ccc(Cl)cn2)CC1	none
CC/C(=N\N1CCCCCC1)c1c(O)n(-c2ccccc2C)c(=O)[nH]c1=O	none
Cn1c(O)c(/C=C/C=Nc2ccccc2)c(=O)n(C)c1=S	MrgX1 antag -8.5
CN(C)CCSCc1nnc2n1-c1ccc(Cl)cc1C(c1ccccc1Cl)=NC2	none
C=C1C(=O)O[C@@H]2C[C@@H](C)[C@@H]3C4OC4C(=O)[C@@]3(C)[C@@H](O)[C@H]12 (stereo not given in full)	RGS4 inh 5.2
CN1CCCN(c2ccc([N+](=O)[O-])nc2)CC1	none
Cn1c(O)c(Cc2ccc(OCc3ccccc3)cc2)c(=O)n(C)c1=O	none
CC1CCN(CCc2nc3ccccc3[nH]2)CC1	none
COC(=O)C1=CCCN(C)C1	MrgX1 agonist 57
CSc1ncc(/C=C2/C(=O)NC(=O)N(c3ccc(C)cc3)C2=O)cn1	none
CC1Oc2cc3c(-c4c(O)cc(O)c5c(O)c6c(cc45)OC(C)C(C)C6=O)c(O)cc(O)c3c(O)c2C(=O)C1C (stereo not given)	MrgX1 antag -5.9
Cc1cc(C=C2C(=O)N(C)C(=S)N(C)C2=O)c(C)n1C1CCCCC1	MrgX1 agonist 47
CC[C@@H]1C=CC=CC[C@H](C)[C@@H](O)[C@@H](C)C(=O)[C@H](C)[C@@H](O)[C@H](C)C(=O)[C@H](C)[C@@H](O)[C@H](C)C=CC(=O)O[C@H]2[C@@H](C)[C@@H](CC1)O[C@@]1(CC[C@@H](C)[C@@H](C[C@H](C)O)O1)[C@@H]2C	none
O=C1NC(=O)N(c2ccccc2)C(=O)/C1=C/C=C/c1ccco1	none
COc1cc(C=C2C(=O)NC(=O)NC2=O)ccc1OS(=O)(=O)c1ccccc1[N+](=O)[O-]	none
CCNc1nc(NC(C)(C)C)nc(SC)n1	none
CCc1cc2c(s1)N(CC(=O)OC)C(=O)CN=C2c1ccccc1OC	none
CCn1c(O)c(/C=N/NC(=O)c2ccccc2)c(=O)n(CC)c1=S	MrgX1 agonist 49
CC1CCC(NCCc2ccc3c(c2)OCO3)CC1 (stereo not given)	RGS4 act -7
Cc1cc(/C=C2\C(=O)NC(=S)N(C)C2=O)c(C)n1C1CCCCC1	none
CCC1=CCN(CCc2c(C)[nH]c3ccccc23)CC1	none
CCN1C[C@]2(OC(=O)c3ccccc3NC(C)=O)CCC(OC)C34C5C[C@H]6C(OC)[C@]5(O)[C@](O)(C[C@@H]6OC)C(C[C@@H]32)[C@H]14 (stereo not given in full)	none
Cc1ccc(NP(=O)(Oc2ccccc2F)Oc2ccccc2F)cc1	MrgX1 antag -6.7
CC(C)N(CC(O)c1cccc([N+](=O)[O-])c1)C(C)C (stereo not given)	MrgX1 antag -6.2
COc1ccc(OC)c(N2C(=O)/C(=C/c3ccco3)C(=O)NC2=S)c1	none
CN1CCN(c2nc3ccccn3c(=O)c2C=C2C(=O)N(C)C(=O)N(C)C2=O)CC1	none
COc1ccc(C(=O)O/N=C(/C(N)=O)P(=O)(OC(C)C)OC(C)C)cc1	RGS4 act -7.7
C/C=C1/CC(C)C(C)(O)C(=O)OCC2CCN3CCC(OC1=O)C23 (stereo not given)	RGS4 act -8.2
O=c1[nH]c(O)c(N=Nc2ccc(SC(F)F)cc2)c(=O)[nH]1	MrgX1 PAM 13
CN1C(=O)C(=Cc2ccc(N3CCOCC3)o2)C(=O)N(C)C1=O	none
CN1C(=O)C(=Cc2ccc(N3CCCCCC3)o2)C(=O)N(C)C1=S	MrgX1 agonist 29 (no result: RGS4 inh, RGS4 act)
O=S(=O)(c1ccccc1)N1CCN2CCCC2C1 (stereo not given)	none
CN1C(=O)/C(=C\c2ccc(N3CCCCC3)o2)C(=O)NC1=S	MrgX1 agonist 29
COc1ccc(CNCCc2c(C)[nH]c3ccc(OC(F)(F)F)cc23)c(OC)c1	MrgX1 antag -4.7
CC(C)[N+]12CCC(CC1)C(C(O)(c1ccccc1)c1ccccc1)C2 (stereo not given)	RGS4 act -8.4
CN1CCN(CCOC2c3ccccc3CSc3ccc(Cl)cc32)CC1 (stereo not given)	MrgX1 antag -9.4
COc1ccc(CN2C(=O)NC(=O)/C(=C\c3cccc(OC)c3OC)C2=O)cc1	MrgX1 antag -5.5
CN[C@H]1C[C@H]2O[C@@](C)([C@H]1OC)n1c3ccccc3c3c4c(c5c6ccccc6n2c5c31)C(=O)NC4	RGS4 inh 4.9, MrgX1 PAM 10
CCOC(=O)C1(CCCc2ccccc2)CCN(C2CCCC2)CC1	RGS4 act -7

Screening data: PubChem, Johns Hopkins Ion Channel Center
